Compounds with a hit are over-represented: about 2.3% of the library has one in this group of screens.
PLCb3 inh = human PLC-beta3 inhibitors, primary screen, biochemical, fluorescence | 1-phosphatidylinositol 4,5-bisphosphate phosphodiesterase beta-3 (Homo sapiens), Q01970 | Purified PLC-beta3, fluorogenic substrate | inhibition, % at 12.2 µM | 370,000 tested, 0.18% active | AID 720704, 2013
PLC-gamma1 inh = PLC-gamma1 enzyme inhibitors, primary screen, biochemical, fluorescence, purified enzyme; 1-phosphatidylinositol 4,5-bisphosphate phosphodiesterase gamma-1 (Homo sapiens), P19174; fluorogenic substrate; inhibition, % at 12.2 µM; 370,000 tested, 0.84% active; AID 720700, 2013; in the data active = inhibition above about 9.5%
ADAM17 inh = ADAM17 inhibitors, primary screen, biochemical, QFRET | 370,000 tested, 0.83% active | inhibition, % at 6.95 µM | AID 720648, 2013 | recombinant ADAM17, EDANS/DABCYL FRET peptide cleavage;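 active = inhibition above the mean of compounds lying between control limits plus 3 SD, set per campaign, cut at about 8.5% in these data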
TbMetRS inhib = T. brucei MetRS inhibitors, primary screen, biochemical, luminescence. methionyl-tRNA synthetase (Trypanosoma brucei brucei). purified T. brucei MetRS, ATP depletion, Kinase-Glo luminescence. inhibition, % at 11.9 µM. 360,000 tested, 0.4% active. AID 624268, 2012;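 active = inhibition above a per-plate cutoff of the control wells' mean inhibition plus 3 SD, cut at about 5.5% in these data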
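assay system = parasite MetRS enzyme | timing = 15 min preincubation, 2 h reaction, all 25 °C | evaluation = percent inhibition relative to median high and low control wells | medium = HEPES buffer containing pyrophosphatase, BSA, spermine, DTT | compound = single dose, 11.9 µM final nominal, 0.9% final DMSO | detection = Kinase-Glo luminescence, ATP depletion format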
ADAM10 inh = human ADAM10 inhibitors, primary screen, biochemical, QFRET, HTS. Disintegrin and metalloproteinase domain-containing protein 10 (Homo sapiens), O14672. recombinant ADAM10, EDANS/DABCYL FRET peptide cleavage, 3 h. inhibition, % at 7 µM. 370,000 tested, 0.62% active. AID 720582, 2013;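 active = inhibition above a per-campaign cutoff equal to the mean of compounds falling between control-based bounds plus 3 SD, cut at about 20% in these data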
Target sequence (O14672 214-748 limits assumed): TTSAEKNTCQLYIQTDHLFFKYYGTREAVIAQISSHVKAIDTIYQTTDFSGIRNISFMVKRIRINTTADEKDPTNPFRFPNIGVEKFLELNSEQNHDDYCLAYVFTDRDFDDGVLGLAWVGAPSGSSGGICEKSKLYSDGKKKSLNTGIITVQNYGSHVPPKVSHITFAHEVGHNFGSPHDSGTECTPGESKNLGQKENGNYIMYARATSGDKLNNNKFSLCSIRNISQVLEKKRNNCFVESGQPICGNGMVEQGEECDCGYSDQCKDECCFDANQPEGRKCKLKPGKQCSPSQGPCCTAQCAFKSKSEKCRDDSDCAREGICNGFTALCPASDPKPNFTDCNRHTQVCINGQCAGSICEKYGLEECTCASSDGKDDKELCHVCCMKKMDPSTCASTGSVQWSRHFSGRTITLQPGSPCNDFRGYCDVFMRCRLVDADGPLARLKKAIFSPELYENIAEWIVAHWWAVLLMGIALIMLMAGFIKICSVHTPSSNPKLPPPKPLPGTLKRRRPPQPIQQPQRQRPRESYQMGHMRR
ADAM10 ctr = ADAM10 inhibitors, counter-screen for ADAM17 exosite inhibitor project, biochemical, FRET, human ADAM10; 2,900 tested, 47% active; inhibition, % at 6.95 µM; shares compounds with ADAM17 inh; recombinant ADAM10, EDANS/DABCYL FRET peptide cleavage, 3 h;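 active = mean inhibition over the triplicate runs exceeds the activity threshold set in the earlier primary screen, cut at about 20% in these data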
ADAM17 confirm = ADAM17 inhibitors, hit retest, confirmation, biochemical, QFRET peptide cleavage. AID 743257, 2014. shares compounds with ADAM17 inh. 2,900 tested, 65% active. recombinant ADAM17, EDANS/DABCYL QFRET peptide cleavage. inhibition, % at 6.95 µM;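 active = mean inhibition across replicates above the hit cutoff set in the primary screen, cut at about 8.5% in these data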
PLCgamma1 ctr = PLC-gamma1 enzyme inhibitors, counter-screen for PLC-beta3 inhibitor project, biochemical, fluorescence. purified PLC-gamma1, fluorogenic substrate. AID 743258, 2014. inhibition, % at 12.3 µM. shares compounds with PLC-gamma1 inh. 3,300 tested, 3.1% active; in the data active = inhibition above about 9.5%
PLCbeta3 conf = PLC-beta3 inhibitor confirmation, biochemical, fluorescence, purified enzyme. fluorogenic substrate fluorescence. 3,300 tested, 1% active. inhibition, % at 12.3 µM. shares compounds with PLC-gamma1 inh
A number is an active result. Rule as the data show it, unless noted: active = inhibition above about 11%; inactive = the rest.

For O=C(c1ccc(NS(=O)(=O)c2cccc([N+](=O)[O-])c2)cc1)N1CCCCCC1 the results were PLCb3 inh inactive, PLC-gamma1 inh inactive, ADAM17 inh inactive, TbMetRS inhib inactive and ADAM10 inh inactive.
CCSc1nc(-c2ccco2)ccc1C#N was read as PLCb3 inh inactive, PLC-gamma1 inh inactive, ADAM17 inh 14, TbMetRS inhib inactive, ADAM10 inh inactive, ADAM10 ctr inactive and ADAM17 confirm inactive.
C[C@H](CO)N1C[C@H](C)[C@H](CN(C)S(C)(=O)=O)OCc2ccccc2-c2c(n(C)c3ccccc23)C1=O was read as PLCb3 inh inactive, PLC-gamma1 inh inactive, ADAM17 inh inactive, TbMetRS inhib inactive and ADAM10 inh inactive.
Screening N=c1c2c(ccn1Cc1ccccc1)Oc1ccc3ccccc3c1C2c1ccccc1 (stereo unspecified) returned PLCb3 inh inactive, PLC-gamma1 inh inactive, ADAM17 inh inactive and ADAM10 inh inactive.
Screening COc1ccc(C(CNC(=O)c2cccc(N(C)C)c2)N2CCCC2)cc1 (stereo unspecified) returned PLCb3 inh inactive, PLC-gamma1 inh inactive, ADAM17 inh 9.4, TbMetRS inhib inactive, ADAM10 inh inactive, ADAM10 ctr inactive and ADAM17 confirm inactive.
`COc1ccc(S(=O)(=O)Nc2ccccn2)c(C)c1C` gave PLCb3 inh inactive, PLC-gamma1 inh inactive, ADAM17 inh inactive, TbMetRS inhib inactive and ADAM10 inh inactive.
For Cc1ccc(Nc2nc(Nc3ccc(C)cc3)nc(SC3=NCCS3)n2)cc1 the results were PLCb3 inh inactive, PLC-gamma1 inh 15.5, ADAM17 inh 9.8, TbMetRS inhib inactive, ADAM10 inh inactive, ADAM10 ctr 20.4, ADAM17 confirm 11.8, PLCgamma1 ctr inactive and PLCbeta3 conf inactive.
For CN(CCc1ccccc1)C(=O)c1ccc(NC(=O)Cc2ccc(NC(=O)C3CCN(C(=O)C4CCCC4)CC3)cc2)cc1 the results were PLCb3 inh inactive, PLC-gamma1 inh 10, ADAM17 inh 11, TbMetRS inhib inactive, ADAM10 inh inactive, ADAM10 ctr inactive, ADAM17 confirm 9.8, PLCgamma1 ctr inactive and PLCbeta3 conf inactive.
Screening COC(=O)[C@]1(C#N)CC(=O)N(C(C)C)[C@@H]1c1ccccc1 returned PLCb3 inh inactive, PLC-gamma1 inh inactive, ADAM17 inh inactive and ADAM10 inh inactive.
For CCCCOc1ccc(C(=O)Oc2cccnc2)cc1 the results were PLCb3 inh inactive, PLC-gamma1 inh inactive, ADAM17 inh inactive, TbMetRS inhib inactive and ADAM10 inh inactive.
For CS(=O)(=O)Nc1ccc2c(c1)[C@H]1C[C@H](CC(=O)NCc3cccc(F)c3)O[C@@H](CO)[C@H]1O2 the results were PLCb3 inh inactive, PLC-gamma1 inh inactive, ADAM17 inh inactive, TbMetRS inhib inactive and ADAM10 inh inactive.
`O=C(NCCCn1ccnc1)c1nc(Cn2cc(Br)cn2)no1` gave PLCb3 inh inactive, PLC-gamma1 inh inactive, ADAM17 inh inactive, TbMetRS inhib inactive and ADAM10 inh inactive.
Screening CC(C)C(c1nnnn1Cc1ccco1)N1CCN(c2cccc(Cl)c2)CC1 (stereo unspecified) returned PLCb3 inh inactive, PLC-gamma1 inh 12.4, ADAM17 inh 13.8, TbMetRS inhib inactive, ADAM10 inh inactive, ADAM10 ctr inactive, ADAM17 confirm inactive, PLCgamma1 ctr inactive and PLCbeta3 conf inactive.
Screening Nc1nonc1C(=O)NCCNCc1cc(Br)ccc1OCc1ccccc1F returned PLCb3 inh 11.2, PLC-gamma1 inh 9.8, ADAM17 inh 13.7, TbMetRS inhib inactive, ADAM10 inh 24.8, ADAM10 ctr inactive, ADAM17 confirm inactive, PLCgamma1 ctr inactive and PLCbeta3 conf inactive.
`C=CCc1cccc(CNc2nc3ccccc3n2CCN2CCOCC2)c1O` gave PLCb3 inh 13.6, PLC-gamma1 inh 10.0, ADAM17 inh 11.9, TbMetRS inhib inactive, ADAM10 inh inactive, ADAM10 ctr inactive, ADAM17 confirm 9.3, PLCgamma1 ctr inactive and PLCbeta3 conf inactive.
`CC1(C)Cc2c(c(=S)nc(-c3ccccc3)n2CCN2CCOCC2)CO1` gave PLCb3 inh inactive, PLC-gamma1 inh inactive, ADAM17 inh 8.7, TbMetRS inhib inactive, ADAM10 inh inactive, ADAM10 ctr inactive and ADAM17 confirm inactive.
`COc1ccccc1CCn1cnc(-c2ccc(F)cc2F)c1CC(C)C` gave PLCb3 inh inactive, PLC-gamma1 inh inactive, ADAM17 inh 10, ADAM10 inh inactive, ADAM10 ctr 29 and ADAM17 confirm 14.
For CCOC(=O)c1sc(NC(=S)NC(=O)C2CCCC2)cc1C the results were PLCb3 inh inactive, PLC-gamma1 inh inactive, ADAM17 inh inactive, TbMetRS inhib inactive and ADAM10 inh inactive.
For CC1(C(=O)Nc2ccc(Cl)c(Cl)c2)CCN1C(=O)C1CCCCC1 (stereo unspecified) the results were PLCb3 inh inactive, PLC-gamma1 inh 16.1, ADAM17 inh 10.1, TbMetRS inhib inactive, ADAM10 inh inactive, ADAM10 ctr inactive, ADAM17 confirm 9.9, PLCgamma1 ctr inactive and PLCbeta3 conf inactive.
Screening CN(C)C(=O)c1cccc(COc2ccc(N3C(N)=NC(N)=NC3(C)C)cc2Cl)c1 returned PLCb3 inh inactive, PLC-gamma1 inh inactive, ADAM17 inh inactive, TbMetRS inhib inactive and ADAM10 inh inactive.
CCOC(=O)C1=C(C(=O)OCC)C2N(Cc3ccccc3)c3ccccc3[C@@]23C[C@@H](C(=O)OC)N(S(=O)(=O)c2ccc(C(F)(F)F)cc2)C3=N1 (stereo partly specified) was read as PLCb3 inh inactive, PLC-gamma1 inh inactive, ADAM17 inh inactive and ADAM10 inh inactive.
